Rows were chosen to be rich in hits. Some 1.8% of all compounds tested hit in one or more screens of this group.
M4 ag = CHRM4 agonism in calcium assay. P08173. CHO-K1 hM4/Gqi5, Fluo-8 calcium fluorescence; vehicle 0%, full acetylcholine response 100%. activation, % at 3 µM. 0.14% of 360,000 active. AID 624127;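 active = activation above the run mean over all test wells plus 3 SD, cut at about 32% in these data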;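 note: peak over basal fluorescence ratio per well then scaled between controls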
Target sequence (P08173 whole entry, looked up): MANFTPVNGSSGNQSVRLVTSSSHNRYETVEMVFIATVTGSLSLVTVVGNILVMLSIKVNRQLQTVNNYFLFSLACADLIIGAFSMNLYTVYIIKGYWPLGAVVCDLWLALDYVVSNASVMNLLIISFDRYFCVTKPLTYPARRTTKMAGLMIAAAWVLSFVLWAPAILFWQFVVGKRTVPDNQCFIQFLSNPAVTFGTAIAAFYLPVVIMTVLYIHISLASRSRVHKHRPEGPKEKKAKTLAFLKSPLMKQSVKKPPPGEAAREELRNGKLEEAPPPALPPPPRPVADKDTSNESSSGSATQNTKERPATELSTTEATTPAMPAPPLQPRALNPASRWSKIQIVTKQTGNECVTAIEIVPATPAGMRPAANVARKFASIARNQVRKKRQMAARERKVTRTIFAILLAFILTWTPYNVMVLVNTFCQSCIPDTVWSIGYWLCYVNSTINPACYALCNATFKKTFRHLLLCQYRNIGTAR
M5 antag = blocks acetylcholine activation of human M5 receptor; CHO-hM5 cells, Fluo-8 calcium fluorescence, ACh EC80; inhibition, % at 3 µM; 0.59% of 360,000 active;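 active = inhibition above a per-plate cutoff, the mean of that plate's test compounds plus 3 SD, cut at about 27% in these data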
CHRM5 agonist = CHRM5 agonism in calcium assay | P08912 | CHO-K1 hM5 cells, Fluo-8 calcium fluorescence; 0% DMSO wells, 100% maximal acetylcholine response | 0.19% of 360,000 active | activation, % at 3 µM | AID 624037;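 active = activation above the run's mean over test compounds plus 3 SD, cut at about 23% in these data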;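 note: signal is peak over basal fluorescence ratio across the kinetic read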
M5 PAM = positive allosteric modulators of human muscarinic M5 receptor; CHO-K1 hM5, Fluo-8 calcium, ACh EC20 PAM; 0% = ACh EC20, 100% = ACh EC100; activation, % at 3 µM; P08912; 0.3% of 360,000 active;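 active = activation above the run cutoff, the mean activation of all test compounds plus 3 SD, cut at about 18% in these data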
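System: CHO-K1 hM5 cells. Reagent: acetylcholine, EC20 level. Compound dosing: single dose, 3 µM nominal final test concentration. Timing: Post-acetylcholine fluorescence recording 140 s. Detection: Fluo-8 calcium fluorescence. Read-out: % activation, ACh-normalized. Benchmarks: ACh EC20 and EC100 wells. Repeats: singlicate, one well per test compound.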
M4 antag = CHRM4 antagonism in calcium assay | P08173 | CHO-hM4 cells, ACh EC80, Fluo-8 calcium fluorescence | inhibition, % at 3 µM | 0.73% of 360,000 active | AID 624125;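 active = inhibition above its plate's cutoff, the mean inhibition of sample wells plus 3 SD, cut at about 27% in these data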
CHRM4 PAM = potentiates acetylcholine response at human M4 receptor; P08173; CHO-K1 hM4/Gqi5, Fluo-8 calcium fluorescence, ACh EC20; 0% = ACh EC20, 100% = maximal ACh; activation, % at 3 µM; 0.4% of 360,000 active;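 active = activation above its plate's cutoff, the mean activation of sample wells plus 3 SD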
Large screens that a line does not name were inactive.

COc1ccc(/C=N/Nc2nonc2N)cc1	none
CCOc1ccc(S(=O)(=O)N2CCCCC2)cc1NC(=O)c1ccccc1	none
Cn1c(CN2CCCCC2)nc2cc(NS(=O)(=O)c3ccc(Cl)cc3)ccc21	M4 ag 43.0
COc1ccccc1C(CNC(=O)c1cccc(S(=O)(=O)Nc2ccc(C)cc2)c1)N(C)C (stereo unspecified)	M5 antag 98.5, M4 antag 32.4
Cc1c(C(c2cc3c(cc2Br)OCO3)c2c(C)n(C)n(-c3ccccc3)c2=O)c(=O)n(-c2ccccc2)n1C	M4 antag 44
CC(O)CNc1nc2sc3c(c2c(=O)n1CCc1ccccc1)CCCCC3 (stereo unspecified)	none
CN(C)c1ccc2nc3c(=O)[nH]c(=O)nc-3n(CC(O)C(O)C(O)CO)c2c1 (stereo unspecified)	M4 ag 48
COc1ccc(-c2csc(NC(=O)c3c(OC)cccc3OC)n2)cc1	none
Cc1noc(C)c1CN(C(=S)NC1CC2CCC1C2)c1ccccc1 (stereo unspecified)	M5 PAM 22.6
Cc1ccc(CC2(OCCN(C)C)CCC(C(C)(C)C)CC2)cc1 (stereo unspecified)	none
O=C(NC1(C(=O)O)CCCC1)c1ccccc1	CHRM4 PAM 16.4
CNc1cc(C)nc(N2CCOCC2)n1	M5 antag 28.7
COc1ccccc1-c1csc(Nc2ccc(Oc3ccccc3)cc2)n1	none
Cc1nn(-c2ccccn2)c(C)c1Oc1ccccc1O	none
COc1ccc(NC(C)=O)cc1NC(C)C(=O)Nc1ccc(S(=O)(=O)N2CCCCC2)cc1 (stereo unspecified)	none
COc1ccc(C[C@@H]2OC3(C=CC(=O)C=C3)O[C@H]2Cc2ccc(OC)cc2)cc1	M4 antag 76
O=C(COC(=O)c1ccccc1O)NC12CC3CC(CC(C3)C1)C2	none
COC(=O)c1c(C)[nH]c(C(=O)OCc2csc(CC(=O)Nc3ccccc3C)n2)c1C	none
N=c1c2c3c(sc2nc2n1CCCCC2)CCCCC3	M4 antag 29
O=C(Nc1cc2c(cc1Cl)-c1ccc([N+](=O)[O-])cc1C2=NO)C(F)(F)F	none
COc1cc(C(=O)NCC(c2ccco2)N2CCCC2)ccc1OCc1ccc(Cl)cc1Cl (stereo unspecified)	M4 antag 52
CC(C)(C)C1CCN2CCCC(c3ccc([N+](=O)[O-])cc3)(C1)C21OCCO1 (stereo unspecified)	none
COc1ccc(CNC(C)C23CC4CC(CC(C4)C2)C3)c(OC)c1OC (stereo unspecified)	none
COc1ccc(NC(=O)c2cc(C3CCCCN3S(=O)(=O)Cc3ccccc3)on2)cn1 (stereo unspecified)	none
Cc1cc(C)n(CCNC(=O)[C@H]2O[C@@H](n3ccc(N)nc3=O)[C@H](O)[C@@H]2O)n1	none
CCN(CC(=O)Nc1c(F)cccc1F)C(=O)c1ccc2c(c1)OCCO2	CHRM4 PAM 37
CCOC(=O)C1(Cc2ccccc2)CCN(Cc2cccc(OC)c2O)CC1	none
CCN(CCn1cccn1)C(=O)CCc1nnc(CCCc2ccccc2)o1	none
CCc1ccc([C@H]2[C@@H]3C(=O)C[C@@H]4C(=O)N(C5CCCCC5)C(=O)[C@@H]4[C@@H]3CN2S(=O)(=O)c2ccc(C)cc2)cc1	none
CCC(CC)C(=O)Oc1c(C(=O)N(C)C)cccc1-c1ccccc1	none
Cn1c(=O)c([N+](=O)[O-])c(Cl)c2ccccc21	M4 antag 41
CC(=O)OCC(=O)N1N=C(c2ccc3ccccc3c2)CC1c1ccccc1 (stereo unspecified)	none
COc1ccc(N(CC(=O)NCc2ccc(Cl)cc2)S(=O)(=O)c2c(C)n[nH]c2C)cc1	M5 antag 30
CCc1cccc(NC(=O)C2CCN(c3ncnc4sc(C)c(C)c34)CC2)c1	none
COc1ccccc1NC(=O)COC(=O)c1c(C)nn(-c2ccccc2)c1C	none
CC1(C)O[C@@H]2[C@H](O1)[C@@H](COS(=O)(=O)O)O[C@H]2n1cc(Br)c(=O)[nH]c1=O	CHRM4 PAM 25.1
Cc1c(C(=O)NCCCn2ccnc2)oc2ccccc12	M5 PAM 18.4
Cn1cc(CN2CCC(C(=O)NC(c3ccc(-c4ccccc4)cc3)c3cnccn3)CC2)c2ccccc21 (stereo unspecified)	M4 antag 28
CCN(CC(=O)Nc1c(F)cccc1F)C(=O)/C=C/c1ccc(C)cc1	none
Cc1ccc(C(=O)OCC(=O)NCCc2ccc(F)cc2)cc1S(=O)(=O)N1CCOCC1	none
O=C(COC(=O)Cc1cccc(C(F)(F)F)c1)NCc1ccco1	CHRM4 PAM 32
Cc1ccc(NC(=O)N2CCC(NC(=O)C(C)(C)C)CC2)cc1	M5 PAM 42
CCN(CC)CCNC(=O)c1ccc(NC(=O)/C=C/c2ccc3ccccc3n2)cc1	none
COc1ccccc1CN1CCC(CNS(=O)(=O)c2cc(-c3onc(C)c3C)ccc2OC)CC1	M4 antag 42
CCCCN1CCc2c(c3ccccc3n2Cc2ccccc2)C1	none
CN(C(=O)c1ccc(NC(=O)C2CCCN(C(=O)OC(C)(C)C)C2)cc1)C1CCC1 (stereo unspecified)	none
CCn1c(CNc2ccc(C)cc2)nnc1SCC(=O)NCc1ccccc1	CHRM4 PAM 31
CCOC(=O)C1CCCN(C(=O)C2COc3ccccc3O2)C1 (stereo unspecified)	none
COc1cccc(C(c2nnnn2C2CCCCC2)N2CCN(C/C=C/c3ccccc3)CC2)c1OC (stereo unspecified)	M5 antag 41, M4 antag 29
Cn1nc(OC(=O)Nc2cccc(Cl)c2)cc1C(F)(F)F	M5 antag 27
COc1ccc(/C=C2\CN(Cc3ccccc3)C/C(=C\c3ccc(OC)c(O)c3)C2=O)cc1O	M5 antag 27
Cc1ccc(C)c(N=Cc2c(O)c3ccccc3oc2=O)c1	none
C=C1C[C@@H]2C[C@@H]2CN(S(=O)(=O)c2ccc(C)cc2)[C@@H]1c1ccco1	none
Cc1cc(S(=O)(=O)Nc2ccc(C(=O)NCC(C)(C)N3CCOCC3)cc2)ccc1F	none
S=C(NCc1cccnc1)Nc1cc(Cl)cc(Cl)c1	M5 antag 30
O=C(Nc1cccc(Cl)c1)NC1CCS(=O)(=O)C1 (stereo unspecified)	none
Cc1noc(C)c1COc1ccccc1C(=O)N(C)CC(=O)Nc1ccc(F)c(F)c1F	none
C/C(=N\Nc1c(F)c(F)c(Br)c(F)c1F)c1ccncc1	CHRM4 PAM 14.7
OC1(C#CCCN2CCCCC2)c2ccccc2-c2ccccc21	M5 antag 90.4, M4 antag 55.5
CN(Cc1ccccc1)C(=O)c1ccc(NC(=O)Cc2ccc([N+](=O)[O-])cc2)cc1	CHRM5 agonist 25.6
CN(C)CCC=C1c2ccccc2CCc2ccccc21	M5 antag 99, M4 antag 95
COc1cc(/C=C2/SC(=S)N(CC3CCCO3)C2=O)ccc1O (stereo unspecified)	M4 ag 32.7
O=C(CN1C(=O)NC2(CCCCCC2)C1=O)c1cccs1	none
CCOc1ccc(CNC(=O)CCS(=O)(=O)c2ccc3c(c2)NC(=O)CO3)cc1OC	none
COc1cc(O)oc1C=Nc1ccc(Cl)cc1	CHRM4 PAM 17.4
O=C1C(=Cc2ccccc2O)SC(=S)N1CCCN1CCOCC1	none
Cc1nc(-c2ccccn2)nc(N(C)c2ccccc2)c1Cl	none

High-throughput results deposited in PubChem by The Scripps Research Institute Molecular Screening Center.
